Results from ChEMBL document CHEMBL1212726, “Inhibition of a viral enzyme by a small-molecule dimer disruptor” (Nat Chem Biol, 2009).
Calls of active or inactive are those of the source.

What was measured:
[1] = Inhibition of KSHV protease by fluorogenic activity assay; parameters: species or system Human gammaherpesvirus 8
[2] = system: Human gammaherpesvirus 8; test: Inhibition of KSHV protease at 10 uM by fluorogenic activity assay
Procedure, shortened: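 Screen: protease at 2 μM final in 25 mM potassium phosphate pH 8, 150 mM KCl, 0.1 mM EDTA, 1 mM DTT. Compound at 10 μM final (1% DMSO) preincubated 30 min at 30°C. Ac-PVYtQA-ACC (P6) substrate added to 160 μM final. Fluorescence (ex 380/em 460 nm) followed 1 h at 30°C. Hit defined as ≥50% drop in initial velocity versus uninhibited control.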

[3] = target: Granzyme B (Homo sapiens) (UniProt P10144); test: Inhibition of granzyme B-mediated aggregation at 30 uM after 30 mins by spectrophotometry in presence of Triton X-100
Sequence of Granzyme B (Homo sapiens) (P10144 whole entry): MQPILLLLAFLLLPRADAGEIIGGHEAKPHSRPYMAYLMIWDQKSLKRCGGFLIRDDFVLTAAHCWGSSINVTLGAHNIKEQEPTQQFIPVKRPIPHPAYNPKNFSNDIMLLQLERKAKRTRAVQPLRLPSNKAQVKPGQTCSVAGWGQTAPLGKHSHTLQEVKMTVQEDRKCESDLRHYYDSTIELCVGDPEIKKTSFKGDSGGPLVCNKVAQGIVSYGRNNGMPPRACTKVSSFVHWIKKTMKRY

[4] = target: Granzyme B (Homo sapiens) (UniProt P10144); test: Inhibition of granzyme B-mediated aggregation at 30 uM after 30 mins by spectrophotometry in absence of Triton X-100
[5] = system: Human gammaherpesvirus 8; test: Activity at KSHV protease at 3 uM
Procedure, shortened: (§1)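 Michaelis–Menten kinetics in 100 μl with 1 μM KSHV Pr in assay buffer. P6 substrate at 80, 40, 30, 20, 10, 6, 4 and 2 μM, crossed with inhibitor at 10, 7, 5, 3, 1 and 0 μM. Initial velocities converted at 2364 rfu per μM substrate. […] Mean ± s.d. (n=3).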

[6] = system: Human gammaherpesvirus 8; test: Activity at KSHV protease at 10 uM; procedure, shortened: as §1
[7] = system: Human gammaherpesvirus 8; test: Activity at KSHV protease at 7 uM; procedure, shortened: as §1
[8] = system: Human gammaherpesvirus 8; test: Induction of KSHV protease Trp109 mutant dimerization disruption up to 30 uM by size exclusion chromatography
[9] = system: T1, Capsid scaffolding protein (Human herpesvirus 8 type P (isolate GK18) (HHV-8) (Kaposi'ssarcoma-associated herpesvirus)), Q2HRB6 [M197D]; test: Inhibition of KSHV protease M197D mutant at 170 uM by 1H-15N-HSQC NMR; details: Human gammaherpesvirus 8
T1 sequence (whole entry): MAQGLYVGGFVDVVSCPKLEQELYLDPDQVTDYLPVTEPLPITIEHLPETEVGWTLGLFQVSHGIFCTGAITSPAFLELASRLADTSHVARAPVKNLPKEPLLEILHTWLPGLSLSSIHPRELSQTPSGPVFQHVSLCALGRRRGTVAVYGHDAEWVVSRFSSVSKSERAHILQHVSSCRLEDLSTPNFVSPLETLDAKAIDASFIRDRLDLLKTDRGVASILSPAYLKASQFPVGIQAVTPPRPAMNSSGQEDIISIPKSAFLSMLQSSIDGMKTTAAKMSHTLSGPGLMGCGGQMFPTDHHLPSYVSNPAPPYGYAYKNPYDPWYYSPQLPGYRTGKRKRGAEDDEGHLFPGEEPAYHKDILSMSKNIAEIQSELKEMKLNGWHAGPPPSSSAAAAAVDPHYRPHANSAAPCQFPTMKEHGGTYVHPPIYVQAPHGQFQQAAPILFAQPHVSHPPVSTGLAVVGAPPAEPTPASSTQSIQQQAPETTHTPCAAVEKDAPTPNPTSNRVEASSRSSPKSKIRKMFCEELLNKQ

[10] = system: Human gammaherpesvirus 8; test: Ratio of Kcat to Km for KSHV protease at 1 uM; procedure, shortened: as §1
[11] = system: Human gammaherpesvirus 8; test: Mixed inhibition of KSHV protease at 1 to 10 uM
Procedure, shortened: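 1 μM KSHV protease in pH 8 phosphate assay buffer with Ac-PVYtQA-ACC substrate at 80, 40, 30, 20, 10, 6, 4 and 2 μM, and inhibitor at 10, 7, 5, 3, 1 and 0 μM. Initial velocities were converted with 2364 rfu per μM substrate.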

[12] = system: Human betaherpesvirus 5; test: Inhibition of CMV protease at 10 uM by fluorogenic activity assay
Procedure, shortened: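 CMV protease, expressed from a provided plasmid, run in the KSHV Pr fluorogenic assay format with KSHV Pr buffer and reagents, including the P6 ACC hexapeptide substrate.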

[13] = system: Human gammaherpesvirus 8; test: Ratio of Kcat to Km in KSHV protease at 7 uM; procedure, shortened: as §1
[14] = system: Human gammaherpesvirus 8; test: Inhibition of KSHV protease dimerization at 30 uM by size exclusion chromatography
[15] = system: Human gammaherpesvirus 8; test: Induction of KSHV protease dimerization disruption at 30 uM by size exclusion chromatography
Procedure, shortened: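 KSHV protease (S204G background) at 5 μM in 25 mM potassium phosphate pH 8, 150 mM KCl, 0.1 mM EDTA, 1 mM DTT, incubated with 30 μM compound for 30 min at 30°C (1% DMSO). Dimer and monomer were resolved by elution peaks. DMSO control.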

[16] = system: Human gammaherpesvirus 8; test: Activity at KSHV protease at 5 uM; procedure, shortened: as §1
[17] = system: Human gammaherpesvirus 8; test: Activity at KSHV protease at 1 uM; procedure, shortened: as §1
[18] = system: Human gammaherpesvirus 8; test: Ratio of Kcat to Km in KSHV protease at 10 uM; procedure, shortened: as §1
[19] = system: Human gammaherpesvirus 8; test: Ratio of Kcat to Km in KSHV protease at 3 uM; procedure, shortened: as §1
[20] = system: Human gammaherpesvirus 8; test: Ratio of Kcat to Km in KSHV protease at 5 uM; procedure, shortened: as §1

SMILES: O=C(O)c1ccc(NC(=O)c2cccc(CC3CCCCC3)c2)c(Cc2ccccc2)c1
- IC50 [1]: 8.8 µM
- inhibition [2]: 56.6%

SMILES: Oc1c(Cl)cc(Cl)c(Cl)c1Cc1c(O)c(Cl)cc(Cl)c1Cl
- inhibition [3]: inactive
- inhibition [4]: Active

SMILES: O=C(O)c1ccc(NC(=O)c2cncc(CC3CCCCC3)c2)c(Cc2ccccc2)c1
- inhibition [2]: 7.9%

SMILES: O=C(O)c1ccc(NC(=O)c2cccc(CC3CCCCC3)n2)c(Cc2ccccc2)c1
- Km [5]: 16.5 µM
- Km [6]: 27.4 µM
- Km [7]: 23.9 µM
- Activity [8]: inactive
- inhibition [9]: Active
- kcat/Km [10]: 997 M⁻¹ s⁻¹
- inhibition [11]: Active
- inhibition [12]: 92%
- kcat/Km [13]: 280 M⁻¹ s⁻¹
- inhibition [3]: inactive
- inhibition [14]: Active
- Activity [15]: Active
- Km [16]: 21.2 µM
- Km [17]: 13.6 µM
- inhibition [2]: 82.7%
- inhibition [4]: inactive
- kcat/Km [18]: 153 M⁻¹ s⁻¹
- kcat/Km [19]: 673 M⁻¹ s⁻¹
- kcat/Km [20]: 398 M⁻¹ s⁻¹

SMILES: O=C(O)c1ccc(NC(=O)c2ccc(CC3CCCCC3)cc2)c(Cc2ccccc2)c1
- inhibition [2]: 24%

SMILES: O=C(O)c1ccc(NC(=O)c2ccc(CC3CCCCC3)nc2)c(Cc2ccccc2)c1
- inhibition [2]: 10%

SMILES: O=C(O)c1ccc(NC(=O)c2ccccc2CC2CCCCC2)c(Cc2ccccc2)c1
- inhibition [2]: 14.8%

SMILES: COC(=O)c1ccc(NC(=O)c2cccc(CC3CCCCC3)c2)c(Cc2ccccc2)c1
- inhibition [2]: 9.4%

SMILES: COc1ccc(C(=O)Nc2ccc(C(=O)O)cc2Cc2ccccc2)cc1CC1CCCCC1
- IC50 [1]: 16.4 µM
- inhibition [2]: 51.1%
